Only some compounds are listed: those with a hit (about 3.1% of all), similar ones and a draw of the others.
ADAM10 inh: ADAM10 inhibition, QFRET primary screen; recombinant ADAM10, EDANS/DABCYL FRET peptide cleavage, 3 h; inhibition, % at 7 µM; AID 720582; hit rate 0.62% among 370,000; O14672;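 active = inhibition above a per-campaign cutoff equal to the mean of compounds falling between control-based bounds plus 3 SD, cut at about 20% in these data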;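 note: 0% = DMSO wells while the 100% control is not disclosed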
Target sequence (O14672 214-748 limits assumed): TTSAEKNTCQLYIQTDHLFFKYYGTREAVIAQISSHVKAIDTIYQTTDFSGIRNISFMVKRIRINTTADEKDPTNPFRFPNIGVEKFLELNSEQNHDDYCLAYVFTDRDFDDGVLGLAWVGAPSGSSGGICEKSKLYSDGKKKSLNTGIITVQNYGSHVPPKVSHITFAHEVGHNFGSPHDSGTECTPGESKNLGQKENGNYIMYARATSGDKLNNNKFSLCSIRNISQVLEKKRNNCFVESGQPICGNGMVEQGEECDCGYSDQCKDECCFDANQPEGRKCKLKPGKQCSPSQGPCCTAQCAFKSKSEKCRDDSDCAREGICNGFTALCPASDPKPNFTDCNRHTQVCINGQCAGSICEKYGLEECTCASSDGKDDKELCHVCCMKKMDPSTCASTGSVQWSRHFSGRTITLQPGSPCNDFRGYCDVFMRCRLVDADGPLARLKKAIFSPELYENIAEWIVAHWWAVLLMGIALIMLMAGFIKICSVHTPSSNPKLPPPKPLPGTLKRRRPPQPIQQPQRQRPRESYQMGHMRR
MPTP block: permeability transition pore inhibition; hit rate 1.4% among 360,000; isolated mouse mitochondria, Ca2+ swelling absorbance, 30 min; inhibition, % at 10 µM;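 active = inhibition of 50% or more, scaled per plate between neutral and stimulator controls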;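 note: 0% = DMSO wells given calcium and 100% = 1 mM EGTA wells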
ADAM17 inh: inhibits human ADAM17 | P78536 | recombinant ADAM17, EDANS/DABCYL FRET peptide cleavage | inhibition, % at 6.95 µM | hit rate 0.83% among 370,000;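 active = inhibition above the mean of compounds lying between control limits plus 3 SD, set per campaign, cut at about 8.5% in these data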;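 note: 0% = DMSO-only wells as the low control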
aDG glyco act: alpha-DG glycosylation activation; AID 624168; activation, % at 10 µM; hit rate 0.22% among 360,000; Pro5-aDG cells, alpha-DG glycosylation AlphaScreen (IIH6); 0% Pro5, 100% B10-LARGE cell signal;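 active = activation of at least 8% versus controls, or a plate z-score of at least 8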;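 note: Pro5 are CHO cells carrying HIG-tagged alpha-DG that lacks glycosylation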
Hep lipid drop: modulators of hepatic lipid droplet formation | AID 1656 | hit rate 0.4% among 240,000 | AML12 mouse hepatocytes, oleate lipid droplets, BODIPY imaging | inhibition, % at 6.5 µM;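 active = lipid droplet intensity inhibited by at least 50%, with more than 500 cells counted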
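Technique: fluorescence imaging, 20x objective, two fields per well / Assay system: AML12 hepatocytes (mouse) / Measure: % inhibition of lipid droplet signal / Doses: 6.5 µM single-point dosing / Incubation: overnight exposure / Reagent: 100 µM oleic acid challenge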
V-ATPase pHluor: alters yeast V-ATPase proton transport | S. cerevisiae, pHLuorin cytosolic pH fluorescence | response, % at 10 µM | hit rate 0.37% among 350,000; in the data active = response mostly above about 7.3%, no sharp cut-off; inactive = mostly below about 5.4%; note: actives read high
MPTP counter: mitochondrial membrane potential, counter-screen; shares compounds with MPTP block; isolated mitochondria, Rhodamine 123 fluorescence; inhibition, % at 10 µM; hit rate 78% among 5,000; in the data active = inhibition above about 22%;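 note: 0% = DMSO vehicle and 100% = positive control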
MPTP abs DR: MPTP inhibition, dose response swelling confirmation | hit rate 58% among 780 | AID 651561 | shares compounds with MPTP block | isolated mitochondria swelling, absorbance | IC50, µM; in the data active = IC50 below about 20 µM
MPTP counter DR: counter-screen for mitochondrial permeability transition pore inhibitors, dose response | hit rate 49% among 780 | IC50, µM | isolated mitochondria counterscreen, fluorescence read-out | shares compounds with MPTP block; in the data active = IC50 below about 80 µM
Active calls of the source: *; i = inactive; nt = no result given; ! = not confirmed by another sample.

SMILES	ADAM10 inh	MPTP block	ADAM17 inh	aDG glyco act	Hep lipid drop	V-ATPase pHluor	MPTP counter	others
CC(C)c1nnc(NC(=O)c2cccc(-n3cnnn3)c2)s1	-3.7	-11.3	-4.1	0.0	nt	-4.5	nt
O=C(Nc1cccc(C(F)(F)F)c1)Nc1ccc(N2CCCC2)c(S(=O)(=O)Nc2ccccc2Cl)c1	12.5	93.9*	4.5	0.3	-7.1	0.8	40.9*
CCCCNC(=S)Nc1ccc(Cl)cc1	7.3	83.3*	0.6	0.4	-28.9	0.2	81.0*
CC(=O)c1ccc(NC(=O)CSc2nc(Nc3ccccc3)nc(N3CCOCC3)n2)cc1	-3.1	-1.2	-3.0	-0.2	-9.3	0.0	nt
Cc1ccc(C)c(NC(=O)c2ccccc2NS(=O)(=O)c2cc([N+](=O)[O-])ccc2C)c1	5.4	92.0*	2.5	0.3	-16.0	-0.2	58.2*
O=C(Nc1cccc(Cl)c1)C1=Cc2cc(Cl)ccc2OC1	12.1	95.1*	3.6	0.2	-15.3	-0.3	109.5*
C=CCN1[C@H](CO)[C@H](c2ccc(C#CC3(O)CCCC3)cc2)[C@@H]1C#N	-5.8	nt	0.7	nt	nt	nt	nt
CC(C)c1ccc(C2C3=C(CC(C)(C)CC3=O)NC3=C2C(=O)c2ccccc23)cc1 (stereo unspecified)	0.5	84.2*	-1.8	1.3	nt	-1.8	61.0*
O=C(Nc1ccc(Cl)c(Cl)c1)OCc1cnc(Cl)s1	10.0	8.9	1.6	0.8	nt	1.8	nt
COc1ccc(-c2csc(NC(=O)C3CCN(c4ncnc5sc(C)c(C)c45)CC3)n2)cc1OC	-22.8	87.6*	2.0	2.0	nt	-1.4	64.5*
CCOC(=O)[C@]12CCCC3=C1N(CCC3)C(=O)[C@@H](CC(=O)NCCc1ccccc1OC)C2	-2.6	nt	-2.4	nt	nt	nt	nt
CCOC(=O)N1CCN(C(=O)C[C@H]2C[C@@]3(C(=O)OC)C(=C[C@H](C4CCCC4)O[C@@H]3C)N(CCc3ccc(OC)c(OC)c3)C2=O)CC1	-1.9	nt	-2.5	nt	nt	nt	nt
CC(=O)N1CCc2cc(Br)c(S(=O)(=O)CCC(=O)N3CCN(c4ccccn4)CC3)cc21	-1.3	nt	5.1	nt	nt	nt	nt
CCCCOc1ncnc2c1[nH]c1ccc(F)cc12	-146.4	94.8*	-47.8	6.5*	nt	0.7	84.3*
O=c1cc(CO)oc(C(Nc2ccccn2)c2cccc(F)c2)c1O (stereo unspecified)	-14.9	-1.5	-0.6	0.0	-2.9	2.4	nt
Nc1cc(=O)[nH]c(SCC(=O)Nc2cc(S(=O)(=O)N3CCCCCC3)ccc2Cl)n1	-13.1	4.0	-2.8	0.1	nt	-0.8	nt
Cc1nc(Nc2ccc(F)cc2)[nH]c(=O)c1CCC(C)C	-5.9	94.6*	-5.2	0.5	-12.8	0.2	76.7*
CCN(CC)C(=O)CC[C@@H]1CC[C@]2(CCCN(Cc3ccccc3)C2)O1	-23.9	nt	-5.5	nt	nt	nt	nt
COc1ccc(CCC(=O)OCC(=O)c2c(N)n(CC(C)C)c(=O)n(C)c2=O)cc1	14.6	-0.3	3.0	6.2	-13.8	-3.2	nt
Cc1ccc(NC(=O)c2cc3ccccc3cc2O)cc1	14.4	70.5*	-2.2	-0.2	5.1	4.1	72.9*
COc1ccc(C2CC(c3ccccc3)=NN2S(=O)(=O)c2ccccc2)cc1 (stereo unspecified)	-0.4	2.1	-2.2	0.3	17.3	1.5	nt
CCOC(=O)[C@@]12CCCC3=C1N(CCC3)C(=O)[C@H]2CC(=O)NCCCN1CCCC1=O	-6.8	nt	-4.2	nt	nt	nt	nt
CC(=O)Oc1ccc(C(=O)Cc2ccc3ccccc3n2)c(O)c1C	0.0	3.9	3.4	2.0	24.5	-1.0	nt
c1ccc(-c2cc3nc(NCC4CC4)nc(NCC4CCCCC4)c3s2)cc1	-34.1	74.6*	-4.7	3.2	nt	nt	97.3*
CC(COc1cc(F)cc(C#N)c1)CN1CCC(C(O)(c2ccccc2)c2ccccc2)CC1 (stereo unspecified)	6.5	nt	3.4	nt	nt	nt	nt
SMILES	ADAM10 inh	MPTP block	ADAM17 inh	aDG glyco act	Hep lipid drop	V-ATPase pHluor	MPTP counter	others
CCOC(=O)[C@@]12CN(C(=O)OC(C)(C)C)CC=C1N(Cc1ccc(OC)cc1)C(=O)[C@H]2CC(=O)NCC1CCCCC1	8.0	nt	3.0	nt	nt	nt	nt
O=C(Cc1ccc(NC(=O)C2CCCN(C(=O)C3CCCCC3)C2)cc1)Nc1ccc(C(=O)N2CCOCC2)cc1 (stereo unspecified)	1.2	-0.6	3.5	-0.1	nt	-0.6	nt
Oc1ccc(Cl)cc1CNc1ccc(Br)cn1	17.2	57.9*	6.8	0.0	4.8	9.5	61.7*
CCOC(=O)c1sc(NC(=O)Nc2ccccc2Cl)cc1C	9.6	72.3*	2.0	0.3	-0.9	1.5	60.0*
O=C(CNCc1ccccc1)Nc1ccc(Oc2ccccc2)cc1	8.8	66.2*	1.9	-0.4	-10.3	-0.4	-10.5	MPTP abs DR=i;MPTP counter DR=42.6*
CCCC/C=C1/[C@H](c2ccccc2)N(C)C2=N[C@@H](c3ccccc3)CC(=O)N21	2.7	nt	-0.1	nt	nt	nt	nt
O=C(Nc1nnc(S(=O)(=O)N2CCCCCC2)s1)c1ccc(Br)cc1	-1.3	60.0*	-0.5	-0.2	36.6	-3.4	28.9*
CC(C)(C)c1ccc(-c2nnc(SCC(=O)Nc3ccc4c(c3)OCCO4)n2-c2ccc(Cl)cc2)cc1	3.8	nt	1.6	nt	nt	nt	nt
C/C=C/c1ccc([C@@H]2[C@H](CO)N(S(C)(=O)=O)[C@H]2CN(C)C(=O)CC)cc1	-14.3	nt	-3.0	nt	nt	nt	nt
O=C(Oc1cccc2ccccc12)c1ccccc1	-14.6	-0.7	-4.3	0.3	nt	-2.1	nt
CCCCNc1nc(NCc2ccccc2)nc2ccccc12	-81.7	77.7*	-26.3	0.7	nt	nt	117.7*
Cc1ccc(C(=O)NC2CCCCN(C(C)C)C2=O)cc1 (stereo unspecified)	-1.6	nt	-3.2	nt	nt	nt	nt
COCCCC/C(=N\OCCN)c1ccc(C(F)(F)F)cc1	-15.4	81.9*!	-6.5	-0.1	2.4	-0.7	-19.2	MPTP abs DR=13.1*;MPTP counter DR=>80
O=C(/C(=C/c1ccc(Cl)cc1)c1nc2ccccc2[nH]1)c1cccs1	nt	65.5*	nt	-0.2	-48.1	-4.7	75.4*
CCCCCCCCn1cc(C(C)=O)c(=O)[nH]c1=O	-5.2	0.3	-3.0	0.0	nt	-0.5	nt
O=C(/C=C/c1cn(CC(O)CN2CCCCCC2)c2ccccc12)c1cccs1 (stereo unspecified)	-3.3	80.3*	-4.0	0.8	-34.7	-2.2	-20.9
COCCN1C(=O)C2=C(C1=O)C1N(C)c3ccccc3[C@@]13C[C@@H](CO)N(C(C)=O)C3=N2 (stereo partly specified)	-6.7	nt	-5.0	nt	nt	nt	nt
COCCNC(=S)N(C)[C@H]1C[C@H]2c3[nH]c4c(-c5ccc6c(c5)OCO6)cccc4c3CCN2C[C@H]1[C@H](C)O	-1.2	nt	3.2	nt	nt	nt	nt
O=[N+]([O-])c1ccc(O)c(C2=NNC(c3ccccc3F)C2)c1 (stereo unspecified)	4.2	88.8*	1.0	-0.1	-29.5	2.0	85.1*
CCC[C@H]1[C@@H](N)CC[C@@]23CCCN2C(=O)CCC[C@@H]13	3.8	nt	0.7	nt	nt	nt	nt
O=C(OCc1nnc(-c2ccc(Cl)cc2)o1)c1ccncc1	-10.7	0.8	-4.2	0.0	nt	-0.8	nt

Screening data (PubChem BioAssay)
